Laboratory results: publication PMC7004511 (Cancer Science, 2020)
Entries after “also recorded” stand apart in the source; their conditions may differ. Read-outs that look alike come from different tables or passages of the source.

What was measured:
[1] = Phase I dose escalation; assay type: in vivo, human
[2] = Pharmacokinetics of gefitinib in plasma; assay type: in vivo, human
[3] = test system: BIM deletion polymorphism‐positive EGFR‐mutated NSCLC cell lines (PC‐3); settings: cited from earlier work
[4] = Pharmacokinetics of vorinostat in serum; assay type: in vivo, human; settings: for AUC(0-t): AUC last
How it was run: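 Patients with EGFR-mutated (exon 19 deletion or L858R) NSCLC carrying the BIM deletion polymorphism received oral vorinostat once daily on days 1-7 (200, 300 or 400 mg) with oral gefitinib 250 mg once daily, in 14-day cycles. Vorinostat was quantified in serum. Tmax is given as a median, and t1/2 and Cmax as mean ± SD per dose level.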

[5] = test system: T790M‐positive EGFR‐mutated NSCLC cells; settings: in vitro; cited from earlier work
[6] = test system: proapoptotic BIM protein (BIMEL); assay: Pharmacodynamics: western blotting of PBMC protein, BIMEL; assay type: in vivo, human
[7] = biweekly, plus erlotinib 150 mg daily or gefitinib 250 mg daily; cited from earlier work
[8] = test system: acetylated histone H3 (Lys27); assay: Pharmacodynamics: western blotting of PBMC protein, acetylated histone H3; assay type: in vivo, human
[9] = human, po, 200 mg, mean (SD), vorinostat Level 1 (200 mg) oral, n=3
[10] = human, po, 200 mg, median (range), vorinostat Level 1 (200 mg) oral, n=3
[11] = 4 h after dose on day 2 of cycle 1, all levels

COc1cc2ncnc(Nc3ccc(F)c(Cl)c3)c2cc1OCCCN1CCOCC1 [Gefitinib]
Recommended phase II dose (RP2D) of gefitinib ([1]; daily, with vorinostat 400 mg/day biweekly): 250 mg | Median T max of gefitinib ([2]; gefitinib 250 mg, vorinostat 200 mg group): 4 h

C=CC(=O)Nc1cc(Nc2nccc(-c3cn(C)c4ccccc34)n2)c(OC)cc1N(C)CCN(C)C [osimertinib]
Sensitivity to osimertinib-induced apoptosis [3]: resistant to osimertinib‐induced apoptosis

O=C(CCCCCCC(=O)Nc1ccccc1)NO [Vorinostat, suberoylanilide hydroxamic acid]
Recommended phase II dose (RP2D) of vorinostat ([1]; biweekly, combined with gefitinib 250 mg daily): 400 mg/day | Recommended phase II dose (RP2D) of vorinostat ([1]; combined with gefitinib): 400 mg | half-life ([4]; human, po, 200 mg): 3.6 h | AUC(0-inf) [4, 9]: 2.43 µM·h | AUC(0-inf) [4, 10]: 2.83 µM·h | AUC(0-t) [4, 9]: 2.34 µM·h | AUC(0-t) [4, 10]: 2.72 µM·h | Cmax ([4]; human, po, 200 mg, C max, mean (SD), vorinostat Level 1 (200 mg) oral, n=3): 602 nM | Tmax ([4]; human, po, 300 mg): 3.3 h | Tmax ([4]; human, po, 400 mg): 3.5 h | half-life ([4]; human, po, 400 mg): 2.1 h | Cmax ([4]; read-out: C max, median (range), vorinostat Level 1 (200 mg) oral, n=3): 615 nM | Cmax ([4]; read-out: C max, median (range), vorinostat Level 3 (400 mg) oral, n=6): 944 nM | T max, median (range) ([4]; vorinostat Level 1 (200 mg) oral, n=3): 2.0 (1.1‐4.0) h | T max, median (range) ([4]; vorinostat Level 3 (400 mg) oral, n=6): 4.0 (0.9‐4.1) h | Sensitization of cells to gefitinib [5]: did not sensitize T790M‐positive EGFR‐mutated NSCLC cells to gefitinib | Effect of vorinostat on the pharmacokinetics of gefitinib ([2]; vorinostat 200, 300, 400 mg groups compared): unlikely to affect the pharmacokinetics of gefitinib; also recorded: did not affect the dynamics of gefitinib | Patients with increased proapoptotic BIM protein (BIMEL) expression [6, 11]: 5/11 | Patients with increased proapoptotic BIM protein (BIMEL) expression ([6]; 4 h after dose on day 2 of cycle 1, all levels, listed as vorinostat): five of 11 | Patients with increased proapoptotic BIM protein (BIMEL) expression ([6]; all levels): 45.5% | Patients with increased proapoptotic BIM protein (BIMEL) expression ([6]; level 1 (200 mg)): 1/3 | Patients with increased proapoptotic BIM protein (BIMEL) expression ([6]; level 2 (300 mg)): 3/3 | Patients with increased proapoptotic BIM protein (BIMEL) expression ([6]; level 3 (400 mg)): 1/5 | Resensitization of cells to EGFR-TKI by addition of vorinostat [3]: could resensitize these cells to EGFR‐TKI | Recommended dose of vorinostat [7]: 400 mg/day | Patients with increased acetylated histone H3 protein expression [8, 11]: 10/11 | Patients with increased acetylated histone H3 protein expression ([8]; all levels): 91% | Patients with increased acetylated histone H3 protein expression ([8]; level 1 (200 mg)): 3/3 | Patients with increased acetylated histone H3 protein expression ([8]; level 2 (300 mg)): 3/3 | Patients with increased acetylated histone H3 protein expression ([8]; level 3 (400 mg)): 4/5
